According to ChEMBL document CHEMBL2203099, “Identification of a crucial amino acid in the helix position 6.51 of human tachykinin neurokinin 1 and 3 receptors contributing to the insurmountable mode of antagonism by dual NK₁/NK₃ antagonists” (J Med Chem, 2012):
Changes are numbered by the printed parent chain. pEC50, pKi: −log10 of the molar value. Active and inactive are the calls of the source. No cut-off for these calls is given here. Where a SMILES comes first, the peptide text is derived from it. [ ]: non-standard residue; d: D form. NMeF = CN[C@@H](Cc1ccccc1)C(=O)O

Key:
[1] = molecular target: T1, Neuromedin-K receptor (Homo sapiens, UniProt P29371, Y315F); assay: Displacement of radioligand [3H]osanetant at human NK3 Y315F6.51 mutant expressed in HEK293 cells; format: cell-based
[2] = molecular target: T2, Substance-P receptor (Homo sapiens, UniProt P25103); assay: Noncompetitive inhibition of wild type human NK1 receptor expressed in HEK293 cells assessed as decrease in SP1-induced [3H]IP accumulation after 20 mins; format: cell-based
[3] = molecular target: T3, Neuromedin-K receptor (Homo sapiens, UniProt P29371); assay: Displacement of [3H]osanetant from wild type human NK3 receptor expressed in HEK293 cells; format: cell-based
T3 sequence (P29371 whole entry): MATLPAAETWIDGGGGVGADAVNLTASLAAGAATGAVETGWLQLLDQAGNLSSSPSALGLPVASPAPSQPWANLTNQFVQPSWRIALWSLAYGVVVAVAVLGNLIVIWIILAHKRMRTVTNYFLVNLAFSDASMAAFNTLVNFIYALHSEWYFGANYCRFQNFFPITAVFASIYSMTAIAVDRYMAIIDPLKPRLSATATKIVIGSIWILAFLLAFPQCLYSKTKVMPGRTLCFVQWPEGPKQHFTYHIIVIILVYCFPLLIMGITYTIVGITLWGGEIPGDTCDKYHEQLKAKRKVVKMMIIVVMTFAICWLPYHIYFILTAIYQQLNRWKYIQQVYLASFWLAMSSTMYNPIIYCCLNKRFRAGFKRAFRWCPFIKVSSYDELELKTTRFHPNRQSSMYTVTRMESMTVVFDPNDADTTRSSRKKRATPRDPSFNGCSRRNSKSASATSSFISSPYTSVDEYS

[4] = system: HEK293; assay: Selectivity ratio of Ki for wild type human NK3 receptor expressed in HEK293 cells to Ki for human NK3 Y315F6.51 mutant expressed in HEK293 cells; format: cell-based
[5] = molecular target: T3, Neuromedin-K receptor; assay: Competitive inhibition at wild type human NK3 expressed in HEK293 cells assessed as decrease in [MePhe7]NKB-induced [3H]IP accumulation after 20 mins; format: cell-based; conditions: read-out: pA2 (converted)
Outline: (§1)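 HEK293 cells transiently expressing human NK3 WT or mutant, labeled with myo-[³H]inositol in LiCl buffer. Antagonist preincubated 20 min at 37 °C, then [MePhe⁷]NKB (0.01 nM–1 μM) added for 45 min at 37 °C. [³H]IP read by SPA beads. Schild analysis of EC50 shift and Emax depression across increasing antagonist concentrations gives pA2, slope and mode of antagonism.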

[6] = molecular target: T1, Neuromedin-K receptor; assay: Competitive inhibition at human NK3 Y315F6.51 mutant expressed in HEK293 cells assessed as decrease in [MePhe7]NKB-induced [3H]IP accumulation after 20 mins; format: cell-based; conditions: read-out: pA2 (converted); outline: as §1
[7] = molecular target: T2, Substance-P receptor; assay: Displacement of radioligand [3H]SP from wild type human NK1 receptor expressed in HEK293 cells; format: cell-based
Outline: (§2)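 Membranes from transiently transfected HEK293 cells, 2.5 μg protein/well, in 50 mM HEPES pH 7.4 with 3 mM MnCl2, phosphoramidon, leupeptin and 0.04% BSA. 10 competitor concentrations (0.0003–10 μM), 90 min at rt. Nonspecific binding with 10 μM NK1 antagonist. Filtration, then scintillation counting. Ki by Cheng–Prusoff. Three experiments, each in duplicate.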

[8] = molecular target: T4, Substance-P receptor (Homo sapiens, UniProt P25103, F264Y); assay: Displacement of radioligand [3H]SP from human NK1 F264Y6.51 mutant expressed in HEK293 cells; format: cell-based; outline: as §2
[9] = system: Substance-P receptor (Homo sapiens), P25103 [F264Y]; assay: Noncompetitive inhibition of human NK1 F264Y6.51 mutant receptor expressed in HEK293 cells assessed as decrease in SP1-induced [3H]IP accumulation after 20 mins; format: cell-based
[10] = molecular target: T5, Neuromedin-K receptor (Homo sapiens, UniProt P29371, Y247W); assay: Agonist activity at human NK3 Y247W mutant expressed in HEK293 cells assessed as [3H]IP accumulation after 45 mins; format: functional, cell-based
Outline: (§3)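 Human NK3 (WT or point mutant) transiently transfected into HEK293 cells and labeled with 5 μCi/mL myo-[³H]inositol. Assay buffer HBSS/20 mM HEPES pH 7.4 with 8 mM LiCl. [MePhe⁷]NKB at 0.01 nM–1 μM for 45 min at 37 °C. Lysis in 20 mM formic acid; [³H]IP captured on yttrium silicate SPA beads. EC50 and Hill slope from a four-parameter fit. Emax given as % of the WT fitted maximum from the same day.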

[11] = molecular target: T6, Neuromedin-K receptor (Homo sapiens, UniProt P29371, H316W); assay: Agonist activity at human NK3 H316W mutant expressed in HEK293 cells assessed as [3H]IP accumulation after 45 mins; format: functional, cell-based; outline: as §3
[12] = molecular target: T7, Neuromedin-K receptor (Homo sapiens, UniProt P29371, H316F); assay: Agonist activity at human NK3 H316F mutant expressed in HEK293 cells assessed as [3H]IP accumulation after 45 mins; format: functional, cell-based; outline: as §3
[13] = molecular target: T3, Neuromedin-K receptor; assay: Agonist activity at wild type human NK3 receptor expressed in HEK293 cells assessed as [3H]IP accumulation after 45 mins; format: functional, cell-based; outline: as §3
[14] = molecular target: T8, Neuromedin-K receptor (Homo sapiens, UniProt P29371, Y247F); assay: Agonist activity at human NK3 Y247F mutant expressed in HEK293 cells assessed as [3H]IP accumulation after 45 mins; format: functional, cell-based; outline: as §3
[15] = molecular target: T2, Substance-P receptor; assay: Binding affinity at human NK1 receptor
[16] = molecular target: Neuromedin-K receptor (Homo sapiens, UniProt P29371, Y247A); assay: Agonist activity at human NK3 Y247A mutant expressed in HEK293 cells assessed as [3H]IP accumulation after 45 mins; format: functional, cell-based; outline: as §3
[17] = system: T9, Neuromedin-K receptor (Homo sapiens), P29371 [Y315F]; assay: Noncompetitive inhibition at human NK3 Y315F6.51 mutant expressed in HEK293 cells assessed as decrease in [MePhe7]NKB-induced [3H]IP accumulation after 20 mins; format: cell-based; outline: as §1
T9 sequence (whole entry): T3 sequence (P29371 whole entry) with Y315F

[18] = molecular target: T4, Substance-P receptor; assay: Partial noncompetitive inhibition of human F264Y6.51 mutant expressed in HEK293 cells assessed as decrease in SP1-induced [3H]IP accumulation after 20 mins; format: cell-based; conditions: read-out: pA2 (converted)
[19] = system: T9, Neuromedin-K receptor (Homo sapiens), P29371 [Y315F]; assay: Antagonist activity at human NK3 Y315F6.51 mutant expressed in HEK293 cells assessed as decrease in [MePhe7]NKB-induced [3H]IP accumulation at 10 nM after 20 mins; format: functional, cell-based
[20] = molecular target: T10, Neuromedin-K receptor (Homo sapiens) (UniProt P29371); assay: Noncompetitive inhibition at wild type human NK3 expressed in HEK293 cells assessed as decrease in [MePhe7]NKB-induced [3H]IP accumulation after 20 mins; format: cell-based; outline: as §1
T10 sequence (whole entry): T3 sequence (P29371 whole entry)

[21] = molecular target: T8, Neuromedin-K receptor; assay: Competitive inhibition at human NK3 Y247F5.38 mutant expressed in HEK293 cells assessed as decrease in [MePhe7]NKB-induced [3H]IP accumulation after 20 mins; format: cell-based; conditions: read-out: pA2 (converted)
[22] = system: HEK293; assay: Selectivity ratio of Ki for human NK3 Y247F mutant expressed in HEK293 cells to Ki for wild type human NK3 receptor expressed in HEK293 cells; format: cell-based
[23] = molecular target: T5, Neuromedin-K receptor; assay: Displacement of radioligand [3H]osanetant at human NK3 Y247W mutant expressed in HEK293 cells; format: cell-based
[24] = system: T11, Neuromedin-K receptor (Homo sapiens), P29371 [H316W]; assay: Antagonist activity at human NK3 H316W6.52 mutant expressed in HEK293 cells assessed as decrease in [MePhe7]NKB-induced [3H]IP accumulation after 20 mins; format: functional, cell-based; outline: as §1
T11 sequence (whole entry): T3 sequence (P29371 whole entry) with H316W

[25] = molecular target: T8, Neuromedin-K receptor; assay: Displacement of radioligand [3H]osanetant at human NK3 Y247F mutant expressed in HEK293 cells; format: cell-based
[26] = system: HEK293; assay: Selectivity ratio of Ki for human NK3 Y247W mutant expressed in HEK293 cells to Ki for wild type human NK3 receptor expressed in HEK293 cells; format: cell-based
[27] = molecular target: T7, Neuromedin-K receptor; assay: Displacement of radioligand [3H]osanetant at human NK3 H316F mutant expressed in HEK293 cells; format: cell-based
[28] = system: HEK293; assay: Selectivity ratio of Ki for human NK3 H316F mutant expressed in HEK293 cells to Ki for wild type human NK3 receptor expressed in HEK293 cells; format: cell-based
[29] = molecular target: T6, Neuromedin-K receptor; assay: Displacement of radioligand [3H]osanetant at human NK3 H316W mutant expressed in HEK293 cells; format: cell-based

T8 sequence (P29371 whole entry Y247F): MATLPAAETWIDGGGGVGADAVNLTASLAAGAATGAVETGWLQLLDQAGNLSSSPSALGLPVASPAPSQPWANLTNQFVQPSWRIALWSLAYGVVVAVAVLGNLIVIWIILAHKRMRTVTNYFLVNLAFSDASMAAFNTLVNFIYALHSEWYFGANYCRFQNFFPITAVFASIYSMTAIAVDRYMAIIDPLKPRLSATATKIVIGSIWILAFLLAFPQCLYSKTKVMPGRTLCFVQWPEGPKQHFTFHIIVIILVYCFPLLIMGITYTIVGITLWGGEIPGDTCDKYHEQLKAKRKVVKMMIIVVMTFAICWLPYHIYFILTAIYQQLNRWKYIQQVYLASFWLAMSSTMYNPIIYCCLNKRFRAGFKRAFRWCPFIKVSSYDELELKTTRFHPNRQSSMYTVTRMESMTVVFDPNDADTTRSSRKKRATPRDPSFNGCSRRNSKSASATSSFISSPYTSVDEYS
T1 sequence (P29371 whole entry Y315F): as the sequence (P29371 whole entry Y247F) above, with F247Y, Y315F counted along it
T4 sequence (P25103 whole entry F264Y): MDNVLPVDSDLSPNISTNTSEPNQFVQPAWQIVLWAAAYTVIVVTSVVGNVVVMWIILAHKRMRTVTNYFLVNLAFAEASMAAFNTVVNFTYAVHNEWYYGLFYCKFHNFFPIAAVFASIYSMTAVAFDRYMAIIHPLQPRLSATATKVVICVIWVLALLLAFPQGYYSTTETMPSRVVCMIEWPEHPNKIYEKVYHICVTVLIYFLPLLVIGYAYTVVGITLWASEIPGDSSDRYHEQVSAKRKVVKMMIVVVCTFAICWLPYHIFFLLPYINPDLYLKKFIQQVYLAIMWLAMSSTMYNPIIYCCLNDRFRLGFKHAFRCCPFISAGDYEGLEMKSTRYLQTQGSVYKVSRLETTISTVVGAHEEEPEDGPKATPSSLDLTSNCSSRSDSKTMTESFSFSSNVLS
Substance-P receptor (Homo sapiens), P25103 [F264Y], sequence (P25103 whole entry F264Y): as above
T2 sequence (P25103 whole entry): as the sequence (P25103 whole entry F264Y) above, with Y264F counted along it
T7 sequence (P29371 whole entry H316F): as the sequence (P29371 whole entry Y247F) above, with F247Y, H316F counted along it
T6 sequence (P29371 whole entry H316W): as the sequence (P29371 whole entry Y247F) above, with F247Y, H316W counted along it
T5 sequence (P29371 whole entry Y247W): as the sequence (P29371 whole entry Y247F) above, with F247W counted along it
Neuromedin-K receptor (Homo sapiens, UniProt P29371, Y247A), sequence (P29371 whole entry Y247A): as the sequence (P29371 whole entry Y247F) above, with F247A counted along it

Structure (SMILES) | pKi [1] | inhibition [2] | pKi [3] | Kb [5] [nM] | Kb [6] [nM] | pKi [7] | pKi [8] | inhibition [9] | inhibition [17] | Ratio Ki [4] | other results
CSCC[C@H](NC(=O)[C@H](CC(C)C)NC(=O)CNC(=O)[C@H](Cc1ccccc1)N(C)C(=O)[C@H](Cc1ccccc1)NC(=O)[C@H](Cc1ccccc1)NC(=O)[C@H](CC(=O)O)NC(=O)[C@H](Cc1cnc[nH]1)NC(=O)[C@H](CCSC)NC(=O)[C@@H](N)CC(=O)O)C(N)=O (H-DMHDFF[NMeF]GLM-NH2) | – | – | – | – | – | – | – | – | – | – | EC50 [10]: Not Active; pEC50 [11]: 8.46; EC50 [12]: Not Active; pEC50 [13]: 9.15; pEC50 [14]: 8.65; pKi [15]: < 5.00; EC50 [16]: Not Active
Cc1cc(F)ccc1-c1cc(N2CCC[C@H]2CO)ncc1N(C)C(=O)C(C)(C)c1cc(C(F)(F)F)cc(C(F)(F)F)c1 | 9.22 | Active | 8.82 | – | – | 8.85 | 8.55 | – | Active | 2.5 | Kb [18]: 39.8 nM; Activity [19]: Active; inhibition [20]: Active
Cc1cc(F)ccc1-c1cc(N2CCN(S(C)(=O)=O)[C@@H](C)C2)ncc1N(C)C(=O)C(C)(C)c1cc(C(F)(F)F)cc(C(F)(F)F)c1 | 9.70 | Active | 8.77 | 16.2 | – | 9.52 | 9.30 | Active | Active | 8.5 | Kb [21]: 47.9 nM; Ratio Ki [22]: 1.1; pKi [23]: 8.29; Activity [24]: inactive; pKi [25]: 8.74; Ratio Ki [26]: 3; pKi [27]: 7.71; Ratio Ki [28]: 11.6; pKi [29]: < 5.00

Further compounds by rising pKi [1], results first:

pKi [1] | inhibition [2] | pKi [3] | Kb [5] [nM] | Kb [6] [nM] | pKi [7] | pKi [8] | inhibition [9] | inhibition [17] | Structure (SMILES) | Ratio Ki [4] | other results
8.60 | Active | 7.92 | 120 | 20.9 | 8.89 | 8.68 | Active | – | Cc1cc(F)ccc1-c1cc(N2CC[C@H](O)C2)ncc1N(C)C(=O)C(C)(C)c1cc(C(F)(F)F)cc(C(F)(F)F)c1 | 4.8 | –
9.00 | Active | 8.46 | 97.7 | 37.2 | 8.85 | 8.77 | Active | – | Cc1cc(F)ccc1-c1cc(N2CCC3(CC2)OCCS3(=O)=O)ncc1N(C)C(=O)C(C)(C)c1cc(C(F)(F)F)cc(C(F)(F)F)c1 | 3.5 | –
